Results reported in ChEMBL document CHEMBL1124475, “The thieno[3,2-c]pyridine and furo[3,2-c]pyridine rings: new pharmacophores with potential antipsychotic activity” (J Med Chem, 1989).
Active and inactive are the calls of the source. The calls are words filed in the database; no cut-off is given here.

What was measured:
Rattus norvegicus [1] = assay: Blockade of Sidman-avoidance activity in rats when administered perorally; format: functional
Summary of the method: (§1)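 Rats trained in once-daily Sidman sessions until stable; non-learners after 3 days replaced. Twelve rats dosed 30 min before session. Each rat compared with mean of its previous three drug-free days by paired t test. Testing continued to minimally effective dose; maximum usually 100 mg/kg. MED is mean over 12 animals.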

[2] = molecular target: Serotonin 1 (5-HT1) receptor (Rattus norvegicus, UniProt P28564+P30940+P19327+P28565); assay: Ability to bind at 5-hydroxytryptamine 1 receptor of rat hippocampus by displacing [3H]5-HT; format: tissue-based
Summary of the method: (§2)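 Rat receptor radioligand displacement, five test-ligand concentrations used to calculate IC50, each assay in duplicate. Some compounds determined four times (in duplicate), with mean IC50 reported.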

Rattus norvegicus [3] = assay: Reversal of trifluoperazine-induced catalepsy in rats when administered perorally; Inactive; format: functional, organism-based
Rattus norvegicus [4] = assay: Blockade of apomorphine-induced stereotypy in rats when administered perorally; format: functional; settings: po
[5] = molecular target: T1, 5-hydroxytryptamine receptor 1A (Rattus norvegicus, UniProt P19327); assay: Ability to bind at 5-hydroxytryptamine 1A receptor of rat hippocampus by displacing [3H]8-OH-DPAT; format: tissue-based; summary of the method: as §2
T1 sequence (P19327 whole entry): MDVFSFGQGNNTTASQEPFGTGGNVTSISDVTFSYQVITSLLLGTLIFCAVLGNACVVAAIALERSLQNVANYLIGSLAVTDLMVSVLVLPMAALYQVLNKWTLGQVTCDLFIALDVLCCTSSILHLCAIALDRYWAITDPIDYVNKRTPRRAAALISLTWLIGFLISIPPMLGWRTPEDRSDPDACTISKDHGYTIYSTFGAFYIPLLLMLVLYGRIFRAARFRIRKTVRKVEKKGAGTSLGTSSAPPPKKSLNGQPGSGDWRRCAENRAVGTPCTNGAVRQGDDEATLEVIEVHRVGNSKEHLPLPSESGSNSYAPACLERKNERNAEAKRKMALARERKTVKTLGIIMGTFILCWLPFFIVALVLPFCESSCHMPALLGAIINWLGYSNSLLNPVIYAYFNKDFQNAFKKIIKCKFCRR

Mus musculus [6] = assay: Blockade of apomorphine-induced climbing in mice when administered perorally
Rattus norvegicus [7] = species on record: Rattus norvegicus; assay: animal or person; settings: po
Rattus norvegicus [8] = assay: Conditioned avoidance response (CAR) when administered perorally; format: functional; settings: po
Rattus norvegicus [9] = assay: Blockade of Sidman-avoidance activity in rats when administered perorally; Inactive; format: functional, organism-based; summary of the method: as §1
[10] = molecular target: T2, Serotonin 2 (5-HT2) receptor (Rattus norvegicus, UniProt P30994+P08909+P14842); assay: Ability to bind at 5-hydroxytryptamine 2 receptor of rat cortex by displacing [3H]spiperone
D(2) dopamine receptor [11] = molecular target: T3, D(2) dopamine receptor (Rattus norvegicus, UniProt P61169); assay: Ability to bind at dopamine receptor D2 of rat corpus striatum by displacing [3H]spiperone
T3 sequence (P61169 whole entry): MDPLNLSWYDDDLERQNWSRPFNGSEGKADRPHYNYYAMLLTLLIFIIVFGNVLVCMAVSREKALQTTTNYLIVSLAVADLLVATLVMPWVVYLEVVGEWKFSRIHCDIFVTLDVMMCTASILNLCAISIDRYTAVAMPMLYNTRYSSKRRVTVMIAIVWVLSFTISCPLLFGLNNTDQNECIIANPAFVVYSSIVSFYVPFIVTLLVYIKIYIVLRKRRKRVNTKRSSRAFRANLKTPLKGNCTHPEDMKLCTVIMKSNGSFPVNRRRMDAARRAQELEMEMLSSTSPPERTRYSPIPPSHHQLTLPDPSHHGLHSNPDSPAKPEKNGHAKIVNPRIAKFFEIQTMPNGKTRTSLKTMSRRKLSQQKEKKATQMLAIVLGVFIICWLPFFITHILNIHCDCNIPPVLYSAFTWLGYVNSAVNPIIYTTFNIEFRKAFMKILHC

[12] = molecular target: T4, Adrenergic receptor alpha-1 (Rattus norvegicus, UniProt P15823+P23944+P43140); assay: Ability to bind at Alpha-1 adrenergic receptor by displacing [3H]WB-4101; format: protein assay
T4 sequence (P15823 whole entry): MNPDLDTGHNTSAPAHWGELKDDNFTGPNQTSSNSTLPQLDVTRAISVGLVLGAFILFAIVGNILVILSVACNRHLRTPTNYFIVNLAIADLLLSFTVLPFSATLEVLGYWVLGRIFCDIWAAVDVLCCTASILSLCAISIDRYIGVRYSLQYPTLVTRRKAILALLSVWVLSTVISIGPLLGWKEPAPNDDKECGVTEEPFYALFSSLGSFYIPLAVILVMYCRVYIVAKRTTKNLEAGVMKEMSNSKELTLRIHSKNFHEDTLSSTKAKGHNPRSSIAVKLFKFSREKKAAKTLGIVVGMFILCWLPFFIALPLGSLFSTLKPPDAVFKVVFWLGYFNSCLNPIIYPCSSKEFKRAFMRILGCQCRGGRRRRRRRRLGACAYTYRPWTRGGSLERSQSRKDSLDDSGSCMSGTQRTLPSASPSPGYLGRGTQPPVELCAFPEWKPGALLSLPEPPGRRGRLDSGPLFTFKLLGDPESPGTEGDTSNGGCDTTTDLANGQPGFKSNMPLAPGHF
T4 sequence (P23944 whole entry): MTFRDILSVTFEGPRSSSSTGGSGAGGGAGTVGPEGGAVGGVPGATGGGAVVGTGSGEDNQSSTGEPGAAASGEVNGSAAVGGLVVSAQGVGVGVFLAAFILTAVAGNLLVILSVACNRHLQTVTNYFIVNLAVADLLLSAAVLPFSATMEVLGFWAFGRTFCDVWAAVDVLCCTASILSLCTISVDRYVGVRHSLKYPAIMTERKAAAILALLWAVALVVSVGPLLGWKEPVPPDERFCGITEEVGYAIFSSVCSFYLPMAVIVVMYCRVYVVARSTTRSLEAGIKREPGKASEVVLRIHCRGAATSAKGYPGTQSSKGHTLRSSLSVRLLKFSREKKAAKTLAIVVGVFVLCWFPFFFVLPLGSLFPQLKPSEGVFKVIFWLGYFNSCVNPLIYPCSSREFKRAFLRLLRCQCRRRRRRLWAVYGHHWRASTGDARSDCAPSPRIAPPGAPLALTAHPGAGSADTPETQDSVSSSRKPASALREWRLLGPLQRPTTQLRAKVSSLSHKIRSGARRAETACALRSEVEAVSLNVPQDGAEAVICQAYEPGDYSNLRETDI
T4 sequence (P43140 whole entry): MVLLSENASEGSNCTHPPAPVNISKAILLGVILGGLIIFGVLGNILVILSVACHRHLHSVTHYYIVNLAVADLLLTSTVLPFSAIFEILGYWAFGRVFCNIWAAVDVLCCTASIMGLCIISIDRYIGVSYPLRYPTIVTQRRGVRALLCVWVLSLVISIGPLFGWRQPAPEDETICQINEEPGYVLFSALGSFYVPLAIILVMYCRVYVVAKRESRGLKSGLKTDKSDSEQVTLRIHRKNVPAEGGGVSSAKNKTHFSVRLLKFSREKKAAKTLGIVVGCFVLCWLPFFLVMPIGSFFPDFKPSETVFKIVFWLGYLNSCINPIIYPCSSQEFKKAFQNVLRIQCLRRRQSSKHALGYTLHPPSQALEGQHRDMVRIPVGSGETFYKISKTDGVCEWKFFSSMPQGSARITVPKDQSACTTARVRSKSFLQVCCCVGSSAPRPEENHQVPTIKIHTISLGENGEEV

[13] = molecular target: T2, Serotonin 2 (5-HT2) receptor; assay: Ability to bind at serotonin 5-hydroxytryptamine 2 receptors of rat cortex by displacing [3H]spiperone
D(2) dopamine receptor [14] = molecular target: T3, D(2) dopamine receptor; assay: Ability to bind at Dopamine receptor D2 of rat corpus striatum by displacing [3H]spiperone; summary of the method: as §2
[15] = molecular target: T4, Adrenergic receptor alpha-1; assay: Ability to bind at alpha-1 adrenergic receptor by displacing [3H]WB-4101; format: protein assay; summary of the method: as §2
Mus musculus [16] = assay: Blockade of apomorphine-induced climbing in mice when administered perorally; format: functional; settings: po
Summary of the method: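 Male mice habituated 30 min in individual cages, then dosed orally (distilled H2O or 0.5% Methocel suspension, 10 mL/kg) or vehicle. Apomorphine 1.5 mg/kg sc given 30 min later. Climbing scored at 10, 20, 30 min post-apomorphine. At least five animals per dose, maximum 100 mg/kg.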

Row | IC50 [2] | IC50 [5] | IC50 [10] | IC50 (D(2) dopamine receptor [11]) | IC50 [12] | IC50 [13] | IC50 (D(2) dopamine receptor [14]) | IC50 [15] | SMILES | MED50 (Rattus norvegicus [1]) | ED50 (Rattus norvegicus [3]) | ED50 (Rattus norvegicus [4]) | MED50 (Mus musculus [6]) | ED50 (Rattus norvegicus [7]) | ED50 (Rattus norvegicus [8]) | MED50 (Rattus norvegicus [9]) | MED (Rattus norvegicus [1]; po) | MED (Mus musculus [16])
1 | > 1000 nM | 372 nM |  |  |  |  |  |  | CN(C)CCCN1c2ccccc2Sc2ccc(Cl)cc21 [CHLORPROMAZINE] | 25 mg/kg | inactive | 9.6 mg/kg | 6 mg/kg | 4.1 mg/kg |  |  |  | 
2 | 3.7 nM |  | 20.2 nM | 418 nM | 36.8 nM |  |  |  | Cl.O=C1SC2(CCCC2)C(=O)N1CCCCN1CCN(c2nccc3ccsc23)CC1 |  | inactive | 46.7 mg/kg |  |  | 43.1 mg/kg | inactive |  | 
3 | 3.8 nM |  |  |  |  | 5.8 nM | 71.7 nM | 22.8 nM | OC(CCCN1CCN(c2nccc3sccc23)CC1)c1ccc(F)cc1 (stereo not drawn) |  |  | 9 mg/kg |  |  | 9.9 mg/kg |  | 10 mg/kg | 10 mg/kg
